Data as given in ChEMBL document CHEMBL1134489, “Enantioselective syntheses of dopaminergic (R)- and (S)-benzyltetrahydroisoquinolines” (J Med Chem, 2001).

Columns and labels:
D(1A) dopamine receptor = D(1A) dopamine receptor (Rattus norvegicus, UniProt P18901); experiment: Inhibition of [3H]-SCH- 23390 binding to the rat striatal membranes; type: cell membranes, Membrane
Procedure, shortened: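 Striatal membranes washed twice at 20000g, resuspended in Tris with 5 mM MgSO4, 0.5 mM EDTA, 0.02% ascorbic acid, sonicated. Membranes (100 µg protein) incubated 1 h at 25 °C with 0.25 nM [3H]SCH 23390 and test drug. Nonspecific binding defined with 30 µM SK&F 38393. Filtration, then scintillation counting. IC50 from curves of 4-11 concentrations, 4-6 determinations per concentration.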

[1] = biological target: Sodium-dependent dopamine transporter (Rattus norvegicus, UniProt P23977); experiment: Inhibition of [3H]dopamine uptake in rat striatal synaptosomes; type: subcellular, Brain
Procedure, shortened: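 Synaptosomes from male Wistar rat striatum (sucrose homogenate, 1000g then 15000g pellet) in oxygenated Krebs-Ringer pH 7.6. Preincubated 5 min with 10 µM pargyline, then 5 min with 2 nM final [3H]dopamine. Stopped by ice-cold dilution and filtration. Retained radioactivity counted by liquid scintillation. IC50 from curves with 4-11 concentrations, 4-6 determinations each.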

D(2) dopamine receptor = D(2) dopamine receptor (Rattus norvegicus, UniProt P61169); experiment: Inhibition of [3H]-Raclopride binding to the rat striatal membranes; type: cell membranes, Membrane
Procedure, shortened: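 Rat striatum homogenized in 50 mM Tris-HCl pH 7.4, washed four times by centrifugation at 20000g, resuspended in Tris with 120 mM NaCl, 5 mM KCl, 1 mM CaCl2, 1 mM MgCl2, 0.1% ascorbic acid. Membranes (200 µg protein) incubated 1 h at 25 °C with 0.5 nM [3H]raclopride plus drug. Nonspecific binding defined with 50 µM apomorphine. Filtration, scintillation counting. IC50 from 4-11 concentrations, 4-6 determinations each.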

Chain of D(2) dopamine receptor (P61169 whole entry): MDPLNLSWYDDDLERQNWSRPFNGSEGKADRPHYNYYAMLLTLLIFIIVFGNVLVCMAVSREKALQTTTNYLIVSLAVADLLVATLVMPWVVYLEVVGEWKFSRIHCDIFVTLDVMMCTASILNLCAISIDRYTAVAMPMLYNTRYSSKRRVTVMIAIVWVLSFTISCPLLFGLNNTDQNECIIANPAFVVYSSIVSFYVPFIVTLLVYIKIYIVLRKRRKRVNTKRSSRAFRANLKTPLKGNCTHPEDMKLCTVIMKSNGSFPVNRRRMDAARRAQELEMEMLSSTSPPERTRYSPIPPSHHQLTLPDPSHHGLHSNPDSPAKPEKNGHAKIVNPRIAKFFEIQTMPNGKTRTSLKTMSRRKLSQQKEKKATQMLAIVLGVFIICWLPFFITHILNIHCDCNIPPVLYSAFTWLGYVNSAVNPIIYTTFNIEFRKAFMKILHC
Chain of Sodium-dependent dopamine transporter (P23977 whole entry): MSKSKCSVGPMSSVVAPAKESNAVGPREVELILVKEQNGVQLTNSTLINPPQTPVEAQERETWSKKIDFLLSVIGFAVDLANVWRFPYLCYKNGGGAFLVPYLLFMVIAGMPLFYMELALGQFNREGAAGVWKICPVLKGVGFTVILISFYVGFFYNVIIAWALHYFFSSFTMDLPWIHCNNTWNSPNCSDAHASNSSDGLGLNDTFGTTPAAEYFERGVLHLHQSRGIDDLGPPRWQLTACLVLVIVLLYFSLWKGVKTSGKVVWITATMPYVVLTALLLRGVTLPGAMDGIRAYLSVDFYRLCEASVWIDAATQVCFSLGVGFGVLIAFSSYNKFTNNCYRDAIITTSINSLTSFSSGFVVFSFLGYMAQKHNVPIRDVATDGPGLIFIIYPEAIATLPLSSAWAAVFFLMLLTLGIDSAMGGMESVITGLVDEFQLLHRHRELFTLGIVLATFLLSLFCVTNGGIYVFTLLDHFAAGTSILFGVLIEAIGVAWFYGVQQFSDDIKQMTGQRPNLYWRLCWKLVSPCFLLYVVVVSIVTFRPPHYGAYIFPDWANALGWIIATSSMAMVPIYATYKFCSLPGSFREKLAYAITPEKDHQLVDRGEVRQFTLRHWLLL
Chain of D(1A) dopamine receptor (P18901 whole entry): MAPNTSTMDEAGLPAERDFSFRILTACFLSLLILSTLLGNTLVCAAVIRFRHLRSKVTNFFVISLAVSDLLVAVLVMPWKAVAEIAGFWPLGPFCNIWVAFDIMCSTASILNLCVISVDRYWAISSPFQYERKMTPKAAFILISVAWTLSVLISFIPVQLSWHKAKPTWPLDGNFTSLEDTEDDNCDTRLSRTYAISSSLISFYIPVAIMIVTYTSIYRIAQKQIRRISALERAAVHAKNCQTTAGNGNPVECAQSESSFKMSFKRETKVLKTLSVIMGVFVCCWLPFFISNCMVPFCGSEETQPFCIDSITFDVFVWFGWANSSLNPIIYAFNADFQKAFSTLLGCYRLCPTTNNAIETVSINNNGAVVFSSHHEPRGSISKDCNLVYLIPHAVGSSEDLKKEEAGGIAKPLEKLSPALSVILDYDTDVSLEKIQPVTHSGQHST

IC50 (D(1A) dopamine receptor) [µM]	IC50 [1] [µM]	IC50 (D(2) dopamine receptor) [µM]	SMILES
> 100	6.8	53.1	c1ccc(C[C@H]2NCCc3cc4c(cc32)OCO4)cc1
23.9	3.6	4	c1ccc(C[C@@H]2NCCc3cc4c(cc32)OCO4)cc1
> 100	91.5	61.2	CCCN1CCc2cc(O)c(O)cc2[C@H]1Cc1ccccc1
16.6	64.8	14.7	CCCN1CCc2cc(O)c(O)cc2[C@@H]1Cc1ccccc1
> 100	43.6	> 100	CCCN1CCc2cc3c(cc2[C@H]1Cc1ccccc1)OCO3
51.9	20.3	21.9	CCCN1CCc2cc3c(cc2[C@@H]1Cc1ccccc1)OCO3
